# Published values from different studies.
# Compare with care: the assays were run in different laboratories.
# PIK3CA H1047Y: Phosphatidylinositol 4,5-bisphosphate 3-kinase catalytic subunit alpha isoform (PIK3CA, Homo sapiens, UniProt P42336, H1047Y)
# PIK3CA E545A: Phosphatidylinositol 4,5-bisphosphate 3-kinase catalytic subunit alpha isoform (PIK3CA, Homo sapiens, UniProt P42336, E545A)
# PIK3CA E545K: Phosphatidylinositol 4,5-bisphosphate 3-kinase catalytic subunit alpha isoform (PIK3CA, Homo sapiens, UniProt P42336, E545K)
# PIK3CA: Phosphatidylinositol 4,5-bisphosphate 3-kinase catalytic subunit alpha isoform (PIK3CA, Homo sapiens, UniProt P42336)
# PIK3CA M1043I: Phosphatidylinositol 4,5-bisphosphate 3-kinase catalytic subunit alpha isoform (PIK3CA, Homo sapiens, UniProt P42336, M1043I)
# PIK3CA I800L: Phosphatidylinositol 4,5-bisphosphate 3-kinase catalytic subunit alpha isoform (PIK3CA, Homo sapiens, UniProt P42336, I800L)
# PIK3CA H1047L: Phosphatidylinositol 4,5-bisphosphate 3-kinase catalytic subunit alpha isoform (PIK3CA, Homo sapiens, UniProt P42336, H1047L)
# PIK3CA Q546K: Phosphatidylinositol 4,5-bisphosphate 3-kinase catalytic subunit alpha isoform (PIK3CA, Homo sapiens, UniProt P42336, Q546K)
Compound,target,observed,method,tested at,remaining binding [%]
Cc1c(NC(=O)c2cc(C(N)=O)nc3cc(F)ccc23)c(C(F)(F)F)nn1Cc1ccc(C#N)cc1,PIK3CA H1047Y,cell-free assay,competition with immobilised ligand,1 µM,86
CN(c1nccc(-c2cnn3ncccc23)n1)C1CC1,PIK3CA E545A,binding,,1 µM,100
NS(=O)(=O)c1cc(NC(=O)C2(c3ccccc3Cl)CC2)ccc1Oc1cccc(Cl)c1,PIK3CA H1047Y,cell-free assay,competition with immobilised ligand,1 µM,76
O=C(NCCCN1CCOCC1)c1ccc(Nc2nccc(-c3cc4ccccc4s3)n2)cc1,PIK3CA E545K,binding,competition with immobilised ligand,1 µM,40
O=C(Nc1c[nH]nc1C(=O)NC1CCNCC1)c1cc(F)cc(F)c1,PIK3CA,binding,competition with immobilised ligand,1 µM,100
O=C(c1ccc(Nc2ncc(Cl)c(-c3ccc(Cl)s3)n2)cc1)N1CCC(N2CCCC2)CC1,PIK3CA,binding,competition with immobilised ligand,1 µM,100
CCN(CC)Cc1cc(Nc2ccnc3cc(Cl)ccc23)ccc1O,PIK3CA,cell-free assay,competition with immobilised ligand,10 µM,93
FC(F)(F)Oc1cccc(-c2cnc3ccc(-c4ccncc4)nn23)c1,PIK3CA,cell-free assay,competition with immobilised ligand,5 µM,35
COc1ncc2cc3ccccc3nc2c1C#N,PIK3CA,cell-free assay,competition with immobilised ligand,5 µM,100
COc1cnc(Nc2cccc(S(N)(=O)=O)c2)nc1N1CCN(c2ccccc2)CC1,PIK3CA M1043I,binding,competition with immobilised ligand,1 µM,79
CN(C)c1nccc(-c2cnn3ncccc23)n1,PIK3CA E545A,binding,,1 µM,100
O=C(NCC1CCOCC1)c1n[nH]cc1NC(=O)c1c(F)cccc1F,PIK3CA E545K,binding,competition with immobilised ligand,1 µM,75
CNCc1ccccc1-c1csc([C@H](C)Nc2nc(C)nc3cc(OC)c(OC)cc23)c1,PIK3CA I800L,cell-free assay,competition with immobilised ligand,1 µM,81
CNC(=O)[C@@H]1CC[C@@H](n2c(-c3ccc4cnccc4c3)nc3ccc(C(=O)NCc4cccc(C(N)=O)c4)cc32)C1,PIK3CA,binding,competition with immobilised ligand,1 µM,100
CN(C)c1nccc(-c2cnc3ncccn23)n1,PIK3CA E545K,binding,,1 µM,82
CCN1CCN(Cc2ccc(C(=O)Nc3ccc(C)c(Oc4ccc5c(c4)CC(=O)N5)c3)cc2C(F)(F)F)CC1,PIK3CA E545A,binding,competition with immobilised ligand,1 µM,71
C[C@H]1CCN(c2nccc(-c3cnn4ncccc34)n2)C1,PIK3CA H1047L,binding,,1 µM,69
c1cncc(-c2cccc(Nc3nccc(NC4CCCCC4)n3)c2)c1,PIK3CA,binding,competition with immobilised ligand,10 µM,100
O=C(c1ccc(Nc2ncc(Cl)c(-c3cc4ccccc4s3)n2)cc1)N1CCC(N2CCCC2)CC1,PIK3CA H1047Y,binding,competition with immobilised ligand,1 µM,70
Cn1nc(C(F)(F)F)cc1-c1cnc(N2CCc3cc(S(=O)(=O)Nc4c(F)cc(Cl)cc4F)cc(N4CCCC4=O)c32)nc1,PIK3CA E545K,cell-free assay,competition with immobilised ligand,1 µM,82
Nc1ncc2c(n1)-c1c([nH]c3ccc(C#CC4CC4)cc13)CCCC2,PIK3CA H1047L,binding,competition with immobilised ligand,1 µM,80
CC1CCCN1c1nccc(-c2cnn3ncccc23)n1 (stereo not shown),PIK3CA H1047Y,binding,,1 µM,88
CN1CCN(c2ccc(Nc3nccc(-c4ccccc4)n3)cc2C(F)(F)F)CC1,PIK3CA Q546K,binding,,10 µM,68
C=CC(=O)N1CCC(C(=O)NCC(=O)N2CCN(c3nc(-c4cnc(N)nc4C(F)F)nc(N4CCOCC4)n3)CC2)CC1,"Phosphatidylinositol 4,5-bisphosphate 3-kinase catalytic subunit alpha isoform (PIK3CA, Homo sapiens, UniProt P42336, E542K)",binding,competition with immobilised ligand,1 µM,0
CN(CCCC(F)(F)F)c1nccc(-c2cnn3ncccc23)n1,PIK3CA H1047L,binding,,1 µM,100
O=C(NCCCN1CCOCC1)c1ccc(Nc2ncc(Cl)c(-c3ccc(Cl)s3)n2)cc1,PIK3CA M1043I,binding,competition with immobilised ligand,1 µM,100
CN([C@@H]1CCc2c(CC(=O)O)c3cc(S(C)(=O)=O)ccc3n2C1)S(=O)(=O)c1ccc(F)cc1,PIK3CA Q546K,cell-free assay,competition with immobilised ligand,1 µM,100
N[C@H]1CCN(c2nccc(-c3cnn4ncccc34)n2)C1,PIK3CA H1047Y,binding,,1 µM,56
Cc1noc([C@H]2C[C@@H](c3ccc(C(F)(F)F)cc3)CN(C(=O)N3CCS(=O)(=O)C3)C2)n1,PIK3CA M1043I,cell-free assay,competition with immobilised ligand,1 µM,100
COc1ccnn2ncc(-c3ccnc(N(C)C)n3)c12,PIK3CA I800L,binding,,1 µM,94
O=C(c1ccc(Nc2nccc(-c3cc4ccccc4s3)n2)cc1)N1CCC(N2CCCC2)CC1,PIK3CA I800L,binding,competition with immobilised ligand,1 µM,100
C[C@@H](c1ccc(-n2cnc3c(N)ncnc32)cc1)N1CCc2nn(C)c(Cc3ccccc3)c2C1=O,PIK3CA H1047Y,binding,competition with immobilised ligand,0.1 µM,78
CCS(=O)(=O)c1cc2cc(C[C@](O)(CC(C)(C)c3ccc(F)cc3C(N)=O)C(F)(F)F)[nH]c2cn1,PIK3CA I800L,cell-free assay,competition with immobilised ligand,1 µM,73
COc1cnc(Nc2cccc(S(N)(=O)=O)c2)nc1N1CCN(c2ccccc2)C(=O)C1,PIK3CA E545A,binding,competition with immobilised ligand,1 µM,98
CO[C@@H](C)c1c(Nc2ccc([C@H](N(C)C(=O)C3CCS(=O)(=O)CC3)C(F)(F)F)cc2)cnc2cc(Cl)nn12,"Phosphatidylinositol 4,5-bisphosphate 3-kinase catalytic subunit alpha isoform (PIK3CA, Homo sapiens, UniProt P42336, C420R)",cell-free assay,competition with immobilised ligand,1 µM,93
Cc1cnc(Nc2ccc(C(=O)N3CCC(N4CCCC4)CC3)cc2)nc1-c1cc2ccccc2s1,PIK3CA H1047Y,binding,competition with immobilised ligand,1 µM,65
CN1CCN(c2ccc(Nc3nccc(-c4cccc([N+](=O)[O-])c4)n3)cc2C(F)(F)F)CC1,PIK3CA Q546K,binding,,10 µM,37
